7 compounds from ChEMBL document CHEMBL1146476, “Structure-activity relationships of ring C-secotaxoids. 1. Acylative modifications” (J Nat Prod, 2004) can be followed below.

Assay [1] relates to MCF7. Kind of assay: Cytotoxicity against human MCF7 cells after 72 hrs by SRB assay. Type of assay: functional, cell-based. To be noted: MCF7, 72 h.
Assay [2] deals with MCF7. As to the kind of experiment: Cytotoxicity against human multidrug-resistant MCF7 cells after 72 hrs by SRB assay. As to conditions: MCF7, 72 h. The format is functional, cell-based. In a few lines: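 Monolayer cultures kept in RPMI-1640 with 5% FCS, 5% NuSerum IV, 20 mM HEPES, 2 mM L-glutamine at 37 °C, 5% CO2. Cells seeded at 800-1500/well and allowed to attach 15-18 h, then given 10 concentrations spanning 5 logs (DMSO stock diluted in RPMI-1640/10 mM HEPES) for 72 h. Fixed with cold TCA, stained with 0.4% SRB, OD 570 nm. Sigmoid-Emax nonlinear regression fit.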
(Sulforhodamine B stains cellular protein and so reports cell mass.)

For orientation: IC50 means the midpoint of a concentration-inhibition curve. The low end stands for inhibition by little substance, the high end for a need for much substance.

`CC(=O)O[C@@]1([C@@H]2/C(C)=C(/O)C(=O)C3=C(C)[C@@H](OC(=O)[C@H](O)[C@H](CC(C)C)NC(=O)OC(C)(C)C)C[C@@](O)([C@H]2OC(=O)c2ccccc2)C3(C)C)CO[C@@H]1CCO`: the IC50 in assay [1] was found to be 0.014 µM; in assay [2], 1.64 µM.

In the case of `CC(=O)O[C@@]1([C@@H]2/C(C)=C(/OC(=O)OC(C)(C)C)C(=O)C3=C(C)[C@@H](OC(=O)[C@H](O)[C@H](CC(C)C)NC(=O)OC(C)(C)C)C[C@@](O)([C@H]2OC(=O)c2ccccc2)C3(C)C)CO[C@@H]1CCOC(=O)OC(C)(C)C`, the IC50 was determined as 0.051 µM in assay [1] and 0.736 µM in assay [2].

With `CC(=O)OCC[C@H]1OC[C@@]1(OC(C)=O)[C@@H]1/C(C)=C(/OC(C)=O)C(=O)C2=C(C)[C@@H](OC(=O)[C@H](O)[C@H](CC(C)C)NC(=O)OC(C)(C)C)C[C@@](O)([C@H]1OC(=O)c1ccccc1)C2(C)C`, the IC50 in assay [1] stood at 0.036 µM; in assay [2] it was 0.956 µM.

Consider `CC(=O)O[C@@]1([C@@H]2/C(C)=C(/OC(=O)[C@@H](O)[C@@H](CC(C)C)NC(=O)OC(C)(C)C)C(=O)C3=C(C)[C@@H](O)C[C@@](O)([C@H]2OC(=O)c2ccccc2)C3(C)C)CO[C@@H]1CCOC(=O)C(C)(C)C`, for which the IC50 in assay [1] and in assay [2] was more than 3 µM throughout.

Turning to `CC(=O)O[C@@]1([C@@H]2/C(C)=C(/OC(=O)OCc3ccccc3)C(=O)C3=C(C)[C@@H](OC(=O)[C@H](O)[C@H](CC(C)C)NC(=O)OC(C)(C)C)C[C@@](O)([C@H]2OC(=O)c2ccccc2)C3(C)C)CO[C@@H]1CCO`, the IC50 was 0.053 µM in assay [1] and 1.21 µM in assay [2].

On to `CC(=O)O/C1=C(\C)[C@@H]([C@]2(OC(C)=O)CO[C@@H]2CCO)[C@H](OC(=O)c2ccccc2)[C@]2(O)C[C@H](OC(=O)[C@H](O)[C@H](CC(C)C)NC(=O)OC(C)(C)C)C(C)=C(C1=O)C2(C)C`, for which the values for the IC50 in assay [1] and in assay [2] were 0.018 µM and 1 µM, respectively.

For the compound `CC(=O)O[C@H]1C(=O)[C@@]2(C)[C@H]([C@H](OC(=O)c3ccccc3)[C@]3(O)C[C@H](OC(=O)[C@H](O)[C@@H](NC(=O)c4ccccc4)c4ccccc4)C(C)=C1C3(C)C)[C@]1(OC(C)=O)CO[C@@H]1C[C@@H]2O` [PACLITAXEL], the IC50 in assay [2] is 0.354 µM.
